Assay results as given in ChEMBL document CHEMBL4177709, “Design, synthesis and evaluation against Mycobacterium tuberculosis of azole piperazine derivatives as dicyclotyrosine (cYY) mimics” (Bioorg Med Chem, 2018).
pKd: −log10 of the molar value. ≈ marks a conversion by molar mass, not a printed value. Calls of active or inactive are those of the source. The rule behind the calls is not given here.

Tests used:
[1] = test system: Mycobacterium tuberculosis; experiment: Binding affinity to Mycobacterium tuberculosis CYP121A1 assessed as red shift in heme soret peak up to 300 uM by UV-visible spectrophotometric titration method
How it was run: (§1)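 Purified CYP121A1 (3-4 μM) titrated at 28 °C in 100 mM KPi, 200 mM KCl, 0.004% Triton X-100, pH 7.85, with small aliquots of ligand from DMSO stocks. UV-visible spectra recorded 250-800 nm. Difference spectra give peak-minus-trough absorbance change, plotted against [ligand]. Kd obtained by hyperbolic or Hill fit, averaged over triplicate titrations.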

[2] = Binding affinity to Mycobacterium tuberculosis CYP121A1 by UV-visible spectrophotometric titration method; how it was run: as §1
[3] = test system: Mycobacterium tuberculosis; experiment: Antibacterial activity against Mycobacterium tuberculosis H37Rv after 7 days by resazurin microtiter assay; type: functional; settings: 168 h
How it was run: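 M. tuberculosis H37Rv grown at 37 °C in 7H9 with 10% OADC to mid-log (OD600 0.4-0.6), adjusted to McFarland no.1 and diluted 1:20. Compounds from DMSO stocks serially diluted in 7H9/OADC to final 0.39-100 µg/mL; rifampicin 0.004-1 µg/mL as control. After 7 days at 37 °C, 0.01% resazurin added; fluorescence (530/590 nm) read 24 h later.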

[4] = test system: Mycobacterium tuberculosis; experiment: Binding affinity to Mycobacterium tuberculosis CYP121A1 assessed as blue shift in heme soret peak up to 1750 uM by UV-visible spectrophotometric titration method; how it was run: as §1
[5] = test system: Mycobacterium tuberculosis; experiment: Binding affinity to Mycobacterium tuberculosis CYP121A1 assessed as red shift in heme soret peak up to 500 uM by UV-visible spectrophotometric titration method; how it was run: as §1
[6] = test system: Mycobacterium tuberculosis; experiment: Binding affinity to Mycobacterium tuberculosis CYP121A1 assessed as red shift in heme soret peak up to 250 uM by UV-visible spectrophotometric titration method; how it was run: as §1

Structure (SMILES)	Activity [1]	pKd [2]	MIC90 [3]	Activity [4]	Activity [5]	Activity [6]
O=C1CN(CCCn2ccnc2)CCN1Cc1ccc(F)cc1	Active	3.65	> 100 µg/mL			
O=C(Cn1cncn1)N1CCN(Cc2ccc(Cl)cc2Cl)CC1		3.38	> 100 µg/mL	Active		
COc1ccc(CN2CCN(CCCn3ccnc3)CC2=O)cc1		3.51	> 100 µg/mL		Active	
O=C(Cn1cncn1)N1CCN(Cc2ccc(F)cc2)CC1		3.02	> 100 µg/mL			
O=C(Cn1ccnc1)N1CCN(Cc2ccc(F)cc2)CC1		2.94	> 100 µg/mL			
COc1ccc(CN2CCN(Cc3ccc(OC)cc3)C(Cn3cncn3)C2)cc1 (stereo not given)		2.89	100 µg/mL (≈ 245 µM)			
c1ccc(CN2CCN(Cc3ccccc3)C(Cn3ccnc3)C2)cc1 (stereo not given)			50 µg/mL (≈ 144 µM)			
c1ccc(CN2CCN(Cc3ccccc3)C(Cn3cncn3)C2)cc1 (stereo not given)		2.74	> 100 µg/mL			
COc1cc(CN2CCN(Cc3cc(OC)cc(OC)c3)C(Cn3ccnc3)C2)cc(OC)c1 (stereo not given)		2.84	12.5 µg/mL (≈ 26.8 µM)			
O=C1CN(CCCn2ccnc2)CCN1Cc1ccc(Cl)cc1		4.09	> 100 µg/mL			Active
O=C1CN(CCCn2ccnc2)CCN1Cc1ccc(Cl)cc1Cl		3.01	100 µg/mL (≈ 272 µM)			
